Data taken from ChEMBL document CHEMBL4152390, “Discovery of the First-in-Class Dual Histone Deacetylase-Proteasome Inhibitor” (J Med Chem, 2018).
Activity calls are given as the source filed them. The rule behind the calls is not given here.

How the values were obtained:
SEM cells [1] = assay: Inhibition of HDAC6/chymotrypsin-like activity of 20S proteasome in human SEM cells assessed as increase in phosphorylated JNK protein expression at 0.1 to 10 uM after 18 hrs by Western blot assay; type: cell-based
In short: (§1)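 Cells treated 18 h at indicated concentrations; lysates analysed by western blot for heat shock (Grp94, HSP70, HSP40, HSP27), UPR (BIP, ATF4, ATF6, pJNK) and autophagy (LC3B, p62) proteins.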

[2] = molecular target: T1, Proteasome component C5 (Homo sapiens) (UniProt P20618); assay: Inhibition of caspase-like activity of 20S proteasome in human SEM cells at 4 nM to 25 uM using Z-nLPnLD-aminoluciferin as substrate after 2 hrs by proteasome-Glo assay; type: cell-based
T1 sequence (whole entry): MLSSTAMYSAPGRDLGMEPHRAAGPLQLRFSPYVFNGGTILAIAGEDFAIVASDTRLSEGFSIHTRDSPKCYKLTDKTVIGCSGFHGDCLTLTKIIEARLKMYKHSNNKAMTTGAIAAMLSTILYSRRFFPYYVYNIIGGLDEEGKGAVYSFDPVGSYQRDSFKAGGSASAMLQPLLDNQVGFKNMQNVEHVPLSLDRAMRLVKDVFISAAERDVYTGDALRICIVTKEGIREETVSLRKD

[3] = Cytotoxicity against human BCP-ALL cells derived from patient 4 after 72 hrs by CellTiter-Glo luminescent cell viability assay; type: functional, cell-based
[4] = molecular target: T2, Protein deacetylase HDAC6 (Homo sapiens) (UniProt Q9UBN7); assay: Inhibition of HDAC6 in imatinib-resistant human SUP-B15 cells assessed as increase in acetyl-histone H3 expression at 0.1 to 10 uM after 24 hrs by immunoblot assay; type: cell-based
T2 sequence (whole entry): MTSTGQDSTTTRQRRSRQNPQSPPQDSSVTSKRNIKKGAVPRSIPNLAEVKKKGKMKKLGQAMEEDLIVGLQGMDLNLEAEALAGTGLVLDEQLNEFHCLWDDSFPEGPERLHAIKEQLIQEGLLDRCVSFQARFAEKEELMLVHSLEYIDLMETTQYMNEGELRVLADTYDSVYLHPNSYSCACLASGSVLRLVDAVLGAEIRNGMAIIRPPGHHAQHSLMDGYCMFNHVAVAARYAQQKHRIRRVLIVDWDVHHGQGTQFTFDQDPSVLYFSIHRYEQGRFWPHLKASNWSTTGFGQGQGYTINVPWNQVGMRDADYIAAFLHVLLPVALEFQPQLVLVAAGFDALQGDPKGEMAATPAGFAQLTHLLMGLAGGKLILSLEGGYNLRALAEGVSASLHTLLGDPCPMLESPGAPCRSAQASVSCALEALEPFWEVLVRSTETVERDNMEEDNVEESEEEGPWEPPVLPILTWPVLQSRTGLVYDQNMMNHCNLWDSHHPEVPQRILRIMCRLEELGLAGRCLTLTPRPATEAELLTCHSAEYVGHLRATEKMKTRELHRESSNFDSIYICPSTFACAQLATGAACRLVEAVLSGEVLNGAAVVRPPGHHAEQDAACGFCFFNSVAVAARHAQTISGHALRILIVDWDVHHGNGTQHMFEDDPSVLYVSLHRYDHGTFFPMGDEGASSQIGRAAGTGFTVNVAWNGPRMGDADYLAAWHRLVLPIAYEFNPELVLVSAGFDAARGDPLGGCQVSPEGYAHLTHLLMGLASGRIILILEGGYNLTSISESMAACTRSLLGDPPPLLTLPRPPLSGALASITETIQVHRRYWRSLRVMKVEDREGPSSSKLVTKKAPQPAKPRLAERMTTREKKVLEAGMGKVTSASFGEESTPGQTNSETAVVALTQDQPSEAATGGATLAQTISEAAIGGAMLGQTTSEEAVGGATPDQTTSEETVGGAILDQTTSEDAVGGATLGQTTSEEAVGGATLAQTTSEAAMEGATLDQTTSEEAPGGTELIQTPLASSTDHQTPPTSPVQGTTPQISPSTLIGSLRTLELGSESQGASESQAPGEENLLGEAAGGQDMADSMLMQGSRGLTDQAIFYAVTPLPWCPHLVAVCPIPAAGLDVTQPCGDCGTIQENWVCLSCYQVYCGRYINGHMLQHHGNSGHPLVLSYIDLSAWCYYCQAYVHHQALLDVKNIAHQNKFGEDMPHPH
In short: (§2)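 Cells exposed for 24 h at indicated concentrations; lysates immunoblotted for acetyl-α-tubulin, acetyl-histone H3, PARP, with GAPDH as loading control.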

[5] = molecular target: T3, Proteasome Macropain subunit MB1 (Homo sapiens, UniProt P28074); assay: Inhibition of chymotrypsin-like activity of 20S proteasome in human SEM cells using Suc-LLVY aminoluciferin as substrate after 2 hrs by proteasome-Glo assay; type: cell-based
T3 sequence (P28074 whole entry): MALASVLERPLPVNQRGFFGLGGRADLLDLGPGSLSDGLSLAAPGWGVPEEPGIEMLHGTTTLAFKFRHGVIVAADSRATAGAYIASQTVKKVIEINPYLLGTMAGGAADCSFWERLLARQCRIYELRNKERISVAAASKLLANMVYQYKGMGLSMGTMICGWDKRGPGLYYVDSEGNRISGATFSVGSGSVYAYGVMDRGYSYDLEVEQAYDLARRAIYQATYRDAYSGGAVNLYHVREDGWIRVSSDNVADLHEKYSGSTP

[6] = molecular target: T2, Protein deacetylase HDAC6 (Homo sapiens); assay: Inhibition of HDAC6 in human HL60 cells assessed as increase in acetyl-histone H3 expression at 0.1 to 10 uM after 24 hrs by immunoblot assay; type: cell-based; in short: as §2
[7] = molecular target: T2, Protein deacetylase HDAC6 (Homo sapiens); assay: Inhibition of HDAC6 in imatinib-resistant human SUP-B15 cells assessed as increase in acetyl-alpha tubulin expression at 0.1 to 10 uM after 24 hrs by immunoblot assay; type: cell-based; in short: as §2
[8] = molecular target: Histone deacetylase 3/Nuclear receptor corepressor 2 (HDAC3/NCoR2) (Homo sapiens, UniProt O15379); type: ADME, cell-based
Histone deacetylase 3/Nuclear receptor corepressor 2 (HDAC3/NCoR2), sequence (O15379 whole entry): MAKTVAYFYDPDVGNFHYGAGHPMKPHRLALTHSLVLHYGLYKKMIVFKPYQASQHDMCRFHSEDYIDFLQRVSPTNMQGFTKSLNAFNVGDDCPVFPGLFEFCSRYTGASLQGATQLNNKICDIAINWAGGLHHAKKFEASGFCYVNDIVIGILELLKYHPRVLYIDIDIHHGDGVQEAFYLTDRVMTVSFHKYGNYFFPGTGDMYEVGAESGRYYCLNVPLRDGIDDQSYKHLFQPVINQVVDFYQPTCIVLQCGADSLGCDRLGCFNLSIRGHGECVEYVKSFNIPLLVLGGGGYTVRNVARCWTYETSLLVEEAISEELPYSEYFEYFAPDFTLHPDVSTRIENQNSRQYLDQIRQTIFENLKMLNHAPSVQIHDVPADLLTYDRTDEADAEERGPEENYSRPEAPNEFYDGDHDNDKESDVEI
Histone deacetylase 3/Nuclear receptor corepressor 2 (HDAC3/NCoR2), sequence (Q9Y618 whole entry, further chain): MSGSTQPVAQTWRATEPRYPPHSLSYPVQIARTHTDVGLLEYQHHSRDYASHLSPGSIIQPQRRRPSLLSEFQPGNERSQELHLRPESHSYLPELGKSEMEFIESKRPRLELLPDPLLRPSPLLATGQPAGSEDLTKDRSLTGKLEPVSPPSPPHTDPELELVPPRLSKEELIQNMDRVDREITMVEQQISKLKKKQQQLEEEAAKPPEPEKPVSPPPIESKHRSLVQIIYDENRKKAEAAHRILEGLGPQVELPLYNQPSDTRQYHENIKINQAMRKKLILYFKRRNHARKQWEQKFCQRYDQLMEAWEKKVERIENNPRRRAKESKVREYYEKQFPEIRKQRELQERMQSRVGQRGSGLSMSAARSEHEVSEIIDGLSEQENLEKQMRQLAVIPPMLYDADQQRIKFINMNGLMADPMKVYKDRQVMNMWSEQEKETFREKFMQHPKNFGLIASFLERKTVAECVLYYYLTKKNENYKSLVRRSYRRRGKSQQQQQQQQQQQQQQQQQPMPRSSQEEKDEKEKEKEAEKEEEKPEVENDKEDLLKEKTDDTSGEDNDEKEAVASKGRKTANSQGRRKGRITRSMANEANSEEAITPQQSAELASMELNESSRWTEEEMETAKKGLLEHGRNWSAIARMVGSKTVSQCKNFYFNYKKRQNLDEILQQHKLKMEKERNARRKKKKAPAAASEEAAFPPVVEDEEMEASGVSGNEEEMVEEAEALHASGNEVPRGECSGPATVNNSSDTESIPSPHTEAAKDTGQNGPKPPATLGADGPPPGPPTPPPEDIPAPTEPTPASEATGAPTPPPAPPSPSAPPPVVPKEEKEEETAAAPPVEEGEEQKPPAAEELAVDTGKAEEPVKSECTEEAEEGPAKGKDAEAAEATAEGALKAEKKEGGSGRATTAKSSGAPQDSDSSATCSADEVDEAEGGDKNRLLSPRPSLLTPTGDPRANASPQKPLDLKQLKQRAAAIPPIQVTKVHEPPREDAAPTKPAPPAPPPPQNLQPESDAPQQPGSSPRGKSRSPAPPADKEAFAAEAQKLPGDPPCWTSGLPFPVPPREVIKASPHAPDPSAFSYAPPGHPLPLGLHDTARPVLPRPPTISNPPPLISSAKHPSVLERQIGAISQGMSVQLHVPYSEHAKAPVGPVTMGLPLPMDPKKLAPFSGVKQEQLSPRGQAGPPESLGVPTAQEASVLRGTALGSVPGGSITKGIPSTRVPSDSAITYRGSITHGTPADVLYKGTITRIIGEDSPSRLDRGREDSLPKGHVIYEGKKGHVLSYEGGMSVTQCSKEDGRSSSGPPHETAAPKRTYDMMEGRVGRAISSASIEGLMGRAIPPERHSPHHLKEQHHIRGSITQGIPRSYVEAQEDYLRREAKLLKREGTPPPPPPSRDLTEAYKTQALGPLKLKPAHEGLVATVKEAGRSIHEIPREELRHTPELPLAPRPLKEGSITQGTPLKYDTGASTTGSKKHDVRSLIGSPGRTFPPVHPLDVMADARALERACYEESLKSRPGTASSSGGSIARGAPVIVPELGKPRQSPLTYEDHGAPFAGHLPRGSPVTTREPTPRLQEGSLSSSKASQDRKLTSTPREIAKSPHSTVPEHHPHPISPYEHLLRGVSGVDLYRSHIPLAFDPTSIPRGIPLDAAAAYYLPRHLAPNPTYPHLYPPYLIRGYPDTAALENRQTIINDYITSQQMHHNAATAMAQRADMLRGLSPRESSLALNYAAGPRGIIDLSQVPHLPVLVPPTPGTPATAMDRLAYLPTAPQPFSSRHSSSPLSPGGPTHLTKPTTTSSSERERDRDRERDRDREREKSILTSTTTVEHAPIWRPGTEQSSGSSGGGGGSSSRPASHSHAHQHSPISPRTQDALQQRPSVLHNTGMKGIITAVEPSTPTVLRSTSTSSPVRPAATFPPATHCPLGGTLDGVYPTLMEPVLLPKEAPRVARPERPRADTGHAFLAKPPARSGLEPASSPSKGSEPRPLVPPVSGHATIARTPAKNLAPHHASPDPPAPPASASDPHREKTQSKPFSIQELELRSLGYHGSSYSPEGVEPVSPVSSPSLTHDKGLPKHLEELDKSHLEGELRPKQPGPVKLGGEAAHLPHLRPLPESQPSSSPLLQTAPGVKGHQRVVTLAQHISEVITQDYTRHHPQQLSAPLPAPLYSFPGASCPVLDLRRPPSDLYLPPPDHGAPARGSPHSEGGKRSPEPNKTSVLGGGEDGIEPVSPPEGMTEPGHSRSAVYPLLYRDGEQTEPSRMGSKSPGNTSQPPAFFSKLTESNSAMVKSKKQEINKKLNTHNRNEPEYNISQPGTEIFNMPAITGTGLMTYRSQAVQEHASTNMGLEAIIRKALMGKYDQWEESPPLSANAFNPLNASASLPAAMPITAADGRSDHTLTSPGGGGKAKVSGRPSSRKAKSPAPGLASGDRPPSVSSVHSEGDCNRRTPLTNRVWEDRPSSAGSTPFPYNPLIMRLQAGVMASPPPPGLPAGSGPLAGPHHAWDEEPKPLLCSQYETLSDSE

SEM cells [9] = assay: Inhibition of HDAC6/chymotrypsin-like activity of 20S proteasome in human SEM cells assessed as increase in ATF4 protein expression at 0.1 to 10 uM after 18 hrs by Western blot assay; type: cell-based; in short: as §1
SEM cells [10] = assay: Inhibition of HDAC6/chymotrypsin-like activity of 20S proteasome in human SEM cells assessed as increase in ATF6 protein expression at 0.1 to 10 uM after 18 hrs by Western blot assay; type: cell-based; in short: as §1
[11] = Cytotoxicity against human BCP-ALL cells derived from patient 3 after 72 hrs by CellTiter-Glo luminescent cell viability assay; type: functional, cell-based
[12] = molecular target: Proteasome Macropain subunit (Homo sapiens) (UniProt P49721); assay: Inhibition of trypsin-like activity of 20S proteasome in human imatinib-resistant SUP-B15 cells at 4 nM to 25 uM using Z-LRR-aminoluciferin as substrate after 2 hrs by proteasome-Glo assay; type: cell-based
Proteasome Macropain subunit (Homo sapiens), sequence (P49721 whole entry): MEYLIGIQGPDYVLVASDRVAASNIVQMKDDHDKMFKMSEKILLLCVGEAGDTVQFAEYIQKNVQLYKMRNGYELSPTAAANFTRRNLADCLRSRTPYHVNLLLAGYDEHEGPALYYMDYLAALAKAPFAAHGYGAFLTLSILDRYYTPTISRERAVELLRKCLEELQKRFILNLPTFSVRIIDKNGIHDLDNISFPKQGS

SUP-B15 = assay: Inhibition of HDAC6/chymotrypsin-like activity of 20S proteasome in imatinib-resistant human SUP-B15 cells assessed as increase in cleaved PARP expression at 0.1 to 10 uM after 24 hrs by immunoblot assay; type: cell-based; in short: as §2
[13] = Cytotoxicity against human BCP-ALL cells derived from patient 1 after 72 hrs by CellTiter-Glo luminescent cell viability assay; type: functional, cell-based

inhibition [2]: inactive
inhibition [4]: Active
IC50 [5]: 394 nM
inhibition [6]: Active
inhibition [7]: Active
IC50 [8]: 15 µM
inhibition [12]: inactive
SMILES: C[C@H](NC(=O)[C@H](CC(=O)NCC(C)(C)C)NC(=O)c1ccc(C(=O)NO)cc1)C(=O)NCc1ccccc1
inhibition (SEM cells [1]): Active
IC50 [3]: 1510 nM
inhibition (SEM cells [9]): Active
inhibition (SEM cells [10]): Active
IC50 [11]: 5.23 µM
inhibition (SUP-B15): Active
IC50 [13]: 2060 nM
